Reference: ChEMBL document CHEMBL1137679, “Synthesis and antibacterial activity of some new 2,3-dimethoxy-3-hydroxy-2-(1-phenyl-3-aryl-4-pyrazolyl)chromanones” (2009)
In brackets after ≈: the same amount, converted by molar mass. Activity calls are given as the source filed them. The calls are words filed in the database; no cut-off is given here.

How the values were obtained:
Format in all cases: functional
[1] = test system: Bacillus pumilus; test: Antimicrobial activity against Bacillus pumilus MTCC 1456 after 24 hrs by agar dilution assay; settings: MTCC 1456, 24 h
In short: (§1)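 Agar dilution MIC following NCCLS. Cultures streaked on soyabean casein digest agar overnight at 37 °C, suspended to 0.5 McFarland, then diluted 10-fold (1.2 × 10⁷ CFU/ml). DMSO stocks diluted and added to molten Mueller-Hinton agar, final concentrations 64 down to 0.12 by twofold steps. Plates surface-inoculated, incubated 35 °C for 24 h. MIC is lowest concentration with no visible growth.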

[2] = test system: Salmonella enterica subsp. enterica serovar Typhi str. CT18; test: Antimicrobial activity against Salmonella typhi MTCC 733 after 24 hrs by agar dilution assay; settings: MTCC 733, 24 h
[3] = test system: Staphylococcus aureus; test: Antimicrobial activity against Staphylococcus aureus MTCC 3160 at 1 mg/ml after 24 hrs by agar diffusion assay; settings: MTCC 3160, 24 h, read-out: DIZ
In short: (§2)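 Agar well diffusion. 24-h cultures adjusted to 0.5 McFarland (1.5 × 10⁸ CFU/ml), mixed into molten cooled Mueller-Hinton agar (pH 7.4) and poured. 6 mm wells punched, each loaded with 50 µl of 1 mg/ml DMSO solution. DMSO as negative control, antibiotics as positive controls. Plates incubated 35 °C for 24 h. Mean of three replicates.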

[4] = test system: Salmonella enterica subsp. enterica serovar Typhi str. CT18; test: Antimicrobial activity against Salmonella typhi MTCC 733 at 1 mg/ml after 24 hrs by agar diffusion assay; settings: for zone of inhibition at 1000 µg/mL: MTCC 733, 24 h, read-out: DIZ
In short: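 Well diffusion in MHA (pH 7.4) seeded with 24-h culture adjusted to 0.5 McFarland (1.5 × 10⁸ CFU/ml). Wells of 6 mm received 50 µl of 1 mg/ml DMSO solution; DMSO served as negative control. Incubated 35 °C, 24 h. Mean of three replicates.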

[5] = test system: Pseudomonas aeruginosa; test: Antimicrobial activity against Pseudomonas aeruginosa MTCC 3541 at 1 mg/ml after 24 hrs by agar diffusion assay; settings: for zone of inhibition at 1000 µg/mL: MTCC 3541, 24 h, read-out: DIZ; in short: as §2
[6] = test system: Bacillus pumilus; test: Antimicrobial activity against Bacillus pumilus MTCC 1456 at 1 mg/ml after 24 hrs by agar diffusion assay; settings: for zone of inhibition at 1000 µg/mL: MTCC 1456, 24 h, read-out: DIZ; in short: as §2
[7] = test system: Pseudomonas aeruginosa; test: Antimicrobial activity against Pseudomonas aeruginosa MTCC 3541 after 24 hrs by agar dilution assay; settings: MTCC 3541, 24 h; in short: as §1
[8] = test system: Staphylococcus aureus; test: Antimicrobial activity against Staphylococcus aureus MTCC 3160 after 24 hrs by agar dilution assay; settings: MTCC 3160, 24 h; in short: as §1
[9] = test system: Staphylococcus epidermidis; test: Antimicrobial activity against Staphylococcus epidermidis MTCC 2639 after 24 hrs by agar dilution assay; settings: MTCC 2639, 24 h; in short: as §1
[10] = test system: Staphylococcus epidermidis; test: Antimicrobial activity against Staphylococcus epidermidis MTCC 2639 at 1 mg/ml after 24 hrs by agar diffusion assay; settings: for zone of inhibition at 1000 µg/mL: MTCC 2639, 24 h, read-out: DIZ; in short: as §2

In the case of `COC1(O)C(=O)c2ccccc2OC1(OC)c1cn(-c2ccccc2)nc1-c1ccc([N+](=O)[O-])cc1` (centres undefined), the MIC [1] is reported as 32 µg/mL (≈ 65.6 µM), the MIC [2] is reported as 8 µg/mL (≈ 16.4 µM) and the zone of inhibition at 1000 µg/mL [3] is reported as 26 mm. The zone of inhibition at 1000 µg/mL [4] was 20.6 mm, the zone of inhibition at 1000 µg/mL [5] was 16.6 mm and the zone of inhibition at 1000 µg/mL [6] was 15.8 mm. For the same molecule, the MIC [7] was 16 µg/mL (≈ 32.8 µM), the MIC [8] was 2 µg/mL (≈ 4.1 µM) and the MIC [9] was 8 µg/mL (≈ 16.4 µM). It also gave a zone of inhibition at 1000 µg/mL [10] of 18.5 mm.

In the case of `CC(=O)NC[C@H]1CN(c2ccc(N3CCOCC3)c(F)c2)C(=O)O1` [LINEZOLID], the MIC [1] is reported as 4 µg/mL (≈ 11.9 µM), the MIC [2] is reported as 8 µg/mL (≈ 23.7 µM) and the MIC [7] is reported as < 16 µg/mL. For the same molecule, the MIC [9] was < 16 µg/mL.

For `COc1ccc(-c2nn(-c3ccccc3)cc2C2(OC)Oc3ccccc3C(=O)C2(O)OC)cc1` (centres undefined), the MIC [1] was > 64 µg/mL, the MIC [2] was > 64 µg/mL and the zone of inhibition at 1000 µg/mL [3] was 18 mm. For the same molecule, the “diameter of the inhibition zone (DIZ)” value [4] was “inactive”, the “diameter of the inhibition zone (DIZ)” value [5] was “inactive” and the “diameter of the inhibition zone (DIZ)” value [6] was “inactive”. For the same molecule, the MIC [7] was > 64 µg/mL, the MIC [8] was 16 µg/mL (≈ 33.9 µM) and the MIC [9] was > 64 µg/mL. The “diameter of the inhibition zone (DIZ)” value [10] was “inactive”.

`COC1(O)C(=O)c2ccccc2OC1(OC)c1cn(-c2ccccc2)nc1-c1ccc(F)cc1` (centres undefined) showed an MIC [1] of 64 µg/mL (≈ 139 µM), an MIC [2] of 8 µg/mL (≈ 17.4 µM) and a zone of inhibition at 1000 µg/mL [3] of 23 mm. For the same molecule, the zone of inhibition at 1000 µg/mL [4] was 18.2 mm, the zone of inhibition at 1000 µg/mL [5] was 22.2 mm and the zone of inhibition at 1000 µg/mL [6] was 10.1 mm. It also gave an MIC [7] of 8 µg/mL (≈ 17.4 µM), an MIC [8] of 4 µg/mL (≈ 8.69 µM) and an MIC [9] of 64 µg/mL (≈ 139 µM). For the same molecule, the zone of inhibition at 1000 µg/mL [10] was 12.1 mm.

With `COC1(O)C(=O)c2ccccc2OC1(OC)c1cn(-c2ccccc2)nc1-c1ccc(C)cc1` (centres undefined) the MIC [1] was > 64 µg/mL, the MIC [2] was > 64 µg/mL and the zone of inhibition at 1000 µg/mL [3] was 16.1 mm. The “diameter of the inhibition zone (DIZ)” value [4] was “inactive”, the “diameter of the inhibition zone (DIZ)” value [5] was “inactive” and the “diameter of the inhibition zone (DIZ)” value [6] was “inactive”. For the same molecule, the MIC [7] was > 64 µg/mL, the MIC [8] was 32 µg/mL (≈ 70.1 µM) and the MIC [9] was 64 µg/mL (≈ 140 µM). The zone of inhibition at 1000 µg/mL [10] was 12.6 mm.

In the case of `COC1(O)C(=O)c2ccccc2OC1(OC)c1cn(-c2ccccc2)nc1-c1ccc(Cl)cc1` (centres undefined), the MIC [1] is reported as > 64 µg/mL, the MIC [2] is reported as > 64 µg/mL and the zone of inhibition at 1000 µg/mL [3] is reported as 20.4 mm. For the same molecule, the “diameter of the inhibition zone (DIZ)” value [4] was “inactive”, the zone of inhibition at 1000 µg/mL [5] was 14.7 mm and the “diameter of the inhibition zone (DIZ)” value [6] was “inactive”. It also gave an MIC [7] of 32 µg/mL (≈ 67.1 µM), an MIC [8] of 8 µg/mL (≈ 16.8 µM) and an MIC [9] of 16 µg/mL (≈ 33.5 µM). It also gave a zone of inhibition at 1000 µg/mL [10] of 16.7 mm.

With `CO/N=C(\C(=O)N[C@@H]1C(=O)N2C(C(=O)OC(C)OC(C)=O)=C(COC(N)=O)CS[C@H]12)c1ccco1` (some centres undefined) [CEFUROXIME AXETIL] the MIC [1] was > 16 µg/mL, the MIC [2] was 8 µg/mL (≈ 15.7 µM) and the MIC [7] was > 16 µg/mL. The MIC [8] was 8 µg/mL (≈ 15.7 µM) and the MIC [9] was 8 µg/mL (≈ 15.7 µM).

With `COC1(O)C(=O)c2ccccc2OC1(OC)c1cn(-c2ccccc2)nc1-c1ccc(Br)cc1` (centres undefined) the MIC [1] was > 64 µg/mL, the MIC [2] was > 64 µg/mL and the zone of inhibition at 1000 µg/mL [3] was 10.3 mm. The “diameter of the inhibition zone (DIZ)” value [4] was “inactive”, the “diameter of the inhibition zone (DIZ)” value [5] was “inactive” and the “diameter of the inhibition zone (DIZ)” value [6] was “inactive”. The MIC [7] was > 64 µg/mL, the MIC [8] was 64 µg/mL (≈ 123 µM) and the MIC [9] was > 64 µg/mL. The “diameter of the inhibition zone (DIZ)” value [10] was “inactive”.

`COC1(O)C(=O)c2ccccc2OC1(OC)c1cn(-c2ccccc2)nc1-c1ccccc1` (centres undefined) was tested, and the MIC [1] was > 64 µg/mL, the MIC [2] was > 64 µg/mL and the zone of inhibition at 1000 µg/mL [3] was 18.1 mm. The “diameter of the inhibition zone (DIZ)” value [4] was “inactive”, the “diameter of the inhibition zone (DIZ)” value [5] was “inactive” and the “diameter of the inhibition zone (DIZ)” value [6] was “inactive”. The MIC [7] was > 64 µg/mL, the MIC [8] was 16 µg/mL (≈ 36.2 µM) and the MIC [9] was > 64 µg/mL. For the same molecule, the “diameter of the inhibition zone (DIZ)” value [10] was “inactive”.

`N[C@@H](C(=O)N[C@@H]1C(=O)N2C(C(=O)O)=C(Cl)CS[C@H]12)c1ccccc1` [CEFACLOR ANHYDROUS] was tested, and the MIC [1] was 8 µg/mL (≈ 21.8 µM), the MIC [2] was 8 µg/mL (≈ 21.8 µM) and the MIC [7] was < 16 µg/mL. It also gave an MIC [8] of 2 µg/mL (≈ 5.44 µM) and an MIC [9] of 2 µg/mL (≈ 5.44 µM).
